Data published in paper PMC6445238 (Drug Design, Development and Therapy, 2019).
Entries after “also recorded” stand apart in the source; their conditions may differ.

Key:
[1] = system: dopaminergic neuronal cells in the substantia nigra and striatum; details: ref unpublished data, cited from earlier work
Multiple ascending dose = format: in vivo, human; details: for CSF KM-819 concentration: day 7, 1 hour postdose
Summary of the method: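 Plasma was sampled on day 1 predose and at 0.25–12 h, on days 2–6 predose, and on day 7 predose and at 0.25–24 h. CSF was taken by lumbar puncture on day 1 predose and on day 7, 1 h after the last dose. Plasma was measured by UPLC-MS/MS with a deuterated internal standard, linear over 2–20,000 ng/mL (LOQ 2 ng/mL). Parameters came from non-compartmental analysis. Accumulation index = day 7 AUCtau and Cmax,ss over day 1 AUC0–24 and Cmax.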

[2] = SAD study, safety and tolerability; format: in vivo, human
Summary of the method: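 SAD cohorts were 6 active and 2 placebo healthy males given a single oral dose, with 2 sentinel subjects dosed at least 24 h before the rest. Confinement ran day −1 to day 3, with outpatient visits on days 4 and 7 and follow-up on day 14. Safety covered vital signs, clinical labs, 12-lead ECG, physical exams, and reported or observed AEs, coded with MedDRA 19.1. Counts are subjects with AEs, % of the safety population. Placebo subjects were pooled.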

In the case of `Cc1nn(Cc2ccc(Br)cc2)c(C)c1NC(=O)CSc1ccccc1` [KM-819], the behavioral impairments [1] is listed as “improved the behavioral impairments”, the “protection of dopaminergic neuronal cells” value ([1]; substantia nigra and striatum) is listed as “protected the dopaminergic neuronal cells” and the “AUC0–24, geometric mean (CV%)” value (Multiple ascending dose; 30 mg QD, day 1, young) is listed as 1,761 (21.3) ng·h/mL. The “Cmax, geometric mean (CV%)” value (Multiple ascending dose; 30 mg QD, day 1, young) was 512.0 (30.9) ng/mL, the “Tmax, median (min–max)” value (Multiple ascending dose; 30 mg QD, day 1, young) was 2.00 (1.00–6.00) h and the “CSF KM-819 concentration” value (Multiple ascending dose; 30 mg QD) was “no CSF KM-819 concentrations were measurable”. For the same molecule, the “AUCtau, geometric mean (CV%)” value (Multiple ascending dose; 30 mg QD, day 7, young) was 1,572 (24.8) ng·h/mL, the “Cmax,ss, geometric mean (CV%)” value (Multiple ascending dose; 30 mg QD, day 7, young) was 418.5 (51.7) ng/mL and the “Tmax,ss, median (min–max)” value (Multiple ascending dose; 30 mg QD, day 7, young) was 2.00 (1.00–6.00) h. The “AUC0–24, geometric mean (CV%)” value (Multiple ascending dose; 100 mg QD, day 1, young) was 3,735 (38.5) ng·h/mL, the “Cmax, geometric mean (CV%)” value (Multiple ascending dose; 100 mg QD, day 1, young) was 1,009 (33.0) ng/mL and the “Tmax, median (min–max)” value (Multiple ascending dose; 100 mg QD, day 1, young) was 2.00 (1.00–4.00) h. The “mean CSF/Cmax ratio” value (Multiple ascending dose; 100 mg QD, day 7, CSF 1 hour postdose) was 0.067%, the “AUCtau, geometric mean (CV%)” value (Multiple ascending dose; 100 mg QD, day 7, young) was 3,477 (17.9) ng·h/mL and the “Cmax,ss, geometric mean (CV%)” value (Multiple ascending dose; 100 mg QD, day 7, young) was 1,012 (39.5) ng/mL. For the same molecule, the “Cmin,ss, geometric mean (CV%)” value (Multiple ascending dose; 100 mg QD, day 7, young) was 9.983 (31.1) ng/mL, the “Tmax,ss, median (min–max)” value (Multiple ascending dose; 100 mg QD, day 7, young) was 3.00 (1.00–4.00) h and the “Cmax,ss in elderly relative to young” value (Multiple ascending dose; 200 mg QD for 7 days, day 7) was 191%. The “plasma exposure (AUCtau) in elderly relative to young” value (Multiple ascending dose; 200 mg QD for 7 days, day 7) was 102%, the “AUC0–24, geometric mean (CV%)” value (Multiple ascending dose; 200 mg QD, day 1, elderly) was 17,590 (53.3) ng·h/mL and the “Cmax, geometric mean (CV%)” value (Multiple ascending dose; 200 mg QD, day 1, elderly) was 3,542 (76.4) ng/mL. The “Tmax, median (min–max)” value (Multiple ascending dose; 200 mg QD, day 1, elderly) was 2.00 (1.00–6.00) h, the “AUC0–24, geometric mean (CV%)” value (Multiple ascending dose; 200 mg QD, day 1, young) was 6,485 (62.2) ng·h/mL and the “Cmax, geometric mean (CV%)” value (Multiple ascending dose; 200 mg QD, day 1, young) was 1,465 (77.2) ng/mL. The “Tmax, median (min–max)” value (Multiple ascending dose; 200 mg QD, day 1, young) was 3.00 (2.00–6.00) h, the “mean CSF/Cmax ratio” value (Multiple ascending dose; 200 mg QD, day 7, CSF 1 hour postdose, elderly) was 0.032% and the “mean CSF/Cmax ratio” value (Multiple ascending dose; 200 mg QD, day 7, CSF 1 hour postdose, young) was 0.074%. For the same molecule, the “AUCtau, geometric mean (CV%)” value (Multiple ascending dose; 200 mg QD, day 7, elderly) was 16,250 (34.1) ng·h/mL, the “Cmax,ss, geometric mean (CV%)” value (Multiple ascending dose; 200 mg QD, day 7, elderly) was 3,231 (52.5) ng/mL and the “Cmin,ss, geometric mean (CV%)” value (Multiple ascending dose; 200 mg QD, day 7, elderly) was 44.82 (48.3) ng/mL. For the same molecule, the “Tmax,ss, median (min–max)” value (Multiple ascending dose; 200 mg QD, day 7, elderly) was 2.00 (1.00–4.00) h, the “AUCtau, geometric mean (CV%)” value (Multiple ascending dose; 200 mg QD, day 7, young) was 8,023 (7.7) ng·h/mL and the “Cmax,ss, geometric mean (CV%)” value (Multiple ascending dose; 200 mg QD, day 7, young) was 1,111 (64.3) ng/mL. For the same molecule, the “Cmin,ss, geometric mean (CV%)” value (Multiple ascending dose; 200 mg QD, day 7, young) was 32.44 (19.4) ng/mL, the “Tmax,ss, median (min–max)” value (Multiple ascending dose; 200 mg QD, day 7, young) was 4.00 (4.00–4.00) h and the “AUC0–24, geometric mean (CV%)” value (Multiple ascending dose; 400 mg QD, day 1, young) was 11,260 (37.1) ng·h/mL. For the same molecule, the “Cmax, geometric mean (CV%)” value (Multiple ascending dose; 400 mg QD, day 1, young) was 3,163 (50.7) ng/mL, the “Tmax, median (min–max)” value (Multiple ascending dose; 400 mg QD, day 1, young) was 2.00 (1.00–6.00) h and the “mean CSF/Cmax ratio” value (Multiple ascending dose; 400 mg QD, day 7, CSF 1 hour postdose) was 0.049%. The “AUCtau, geometric mean (CV%)” value (Multiple ascending dose; 400 mg QD, day 7, young) was 19,530 (96.4) ng·h/mL, the “Cmax,ss, geometric mean (CV%)” value (Multiple ascending dose; 400 mg QD, day 7, young) was 3,172 (37.9) ng/mL and the “Cmin,ss, geometric mean (CV%)” value (Multiple ascending dose; 400 mg QD, day 7, young) was 75.14 (28.4) ng/mL. For the same molecule, the “Tmax,ss, median (min–max)” value (Multiple ascending dose; 400 mg QD, day 7, young) was 2.00 (0.50–4.00) h, the “dose proportionality of plasma exposure (AUC) after repeated dosing” value (Multiple ascending dose; 30–400 mg QD for 7 days, day 7) was “approximately dose-proportional; also recorded: dose-proportional increase” and the “variability (CV%) of AUCtau and Cmax,ss” value (Multiple ascending dose; MAD) was “up to 96%”. The “dose proportionality of AUC and Cmax after a single dose” value (Multiple ascending dose; MAD, day 1) was “less than dose-proportional increase”, the “dose proportionality of Cmax after repeated dosing” value (Multiple ascending dose; MAD, day 7) was “less than dose-proportional increase” and the “dose proportionality of Cmin after repeated dosing” value (Multiple ascending dose; MAD, day 7) was “slightly more than dose-proportional increase”. For the same molecule, the “Estimated mean slope, dose proportionality power model, Cmin,ss” value (Multiple ascending dose; MAD, day 7, N=21) was 1.1852, the “mean CSF/Cmax ratio” value (Multiple ascending dose; each cohort) was “less than 0.1%” and the “time to steady-state (trough) concentrations” value (Multiple ascending dose; repeated QD dosing, each group) was 5 days. For the same molecule, the “CSF KM-819 concentration” value (Multiple ascending dose; ≥100 mg QD) was “measurable in more than half of the CSF samples”, the “serious adverse events (SAEs)” value ([2]; SAD) was “no serious adverse events” and the bilirubin levels ([2]; SAD, 10 mg and 30 mg cohorts, day 2, normal on day 7) was “increasing trend of bilirubin levels”. The “Abdominal discomfort, number of subjects (%)” value ([2]; single 10 mg, young, N=6) was 0, the “Cough, number of subjects (%)” value ([2]; single 10 mg, young, N=6) was 0 and the “Eye swelling, number of subjects (%)” value ([2]; single 10 mg, young, N=6) was 0. For the same molecule, the “Face injury, number of subjects (%)” value ([2]; single 10 mg, young, N=6) was 0, the “Headache, number of subjects (%)” value ([2]; single 10 mg, young, N=6) was 0 and the “Hot flush, number of subjects (%)” value ([2]; single 10 mg, young, N=6) was 0. For the same molecule, the “Hyperbilirubinemia, number of subjects (%)” value ([2]; single 10 mg, young, N=6) was 2 (33.3), the “Hypoesthesia, number of subjects (%)” value ([2]; single 10 mg, young, N=6) was 0 and the “Influenza, number of subjects (%)” value ([2]; single 10 mg, young, N=6) was 0. For the same molecule, the “Pain in extremity, number of subjects (%)” value ([2]; single 10 mg, young, N=6) was 0, the “Proteinuria, number of subjects (%)” value ([2]; single 10 mg, young, N=6) was 0 and the “Subjects with any TEAEs, number of subjects (%)” value ([2]; single 10 mg, young, N=6) was 2 (33.3). For the same molecule, the “Syncope, number of subjects (%)” value ([2]; single 10 mg, young, N=6) was 0.
